STK33 inh – inhibitors of purified STK33 kinase, primary screen, biochemical, ADP-Glo luminescence, homogeneous, cell-free. AID 2661, 2010. Serine/threonine-protein kinase 33 (Homo sapiens), Q9BYT3. MBP phosphorylation. inhibition, % at 10 µM. 320,000 compounds, 0.073% hits;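 active = inhibition at or above 25%, using the most active replicate where run in duplicate; inactive = inhibition below 25%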
CDK5 p35 inh – inhibitors of human CDK5/p35 kinase, primary screen, biochemical, single concentration; Cyclin-dependent kinase 5 (Homo sapiens) + Cyclin-dependent kinase 5 activator 1 (Homo …; Recombinant CDK5/p35, ADP-Glo luminescence, 60 min; inhibition, % at 10 µM; 330,000 compounds, 0.01% hits;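 active = highest replicate inhibition of at least 50% and at least 75% of replicates reaching 50%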;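 note: plate controls were DMSO neutral control for no effect and GW8510 at 10 µM for full effect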
Dyrk1A ADPGlo – rat Dyrk1A kinase inhibitors, primary screen, biochemical, single point, plate reader; 310,000 compounds, 0.43% hits; AID 504441, 2011; ADP-Glo luminescence, NFATc1 peptide; inhibition, % at 12.5 µM; Dual specificity tyrosine-phosphorylation-regulated kinase 1A (Rattus norvegicus), Q63470; in the data active = inhibition above about 50%;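 note: plate controls were vehicle with enzyme for no effect and no enzyme for full effect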
GSK3B inh – human GSK3beta kinase inhibitors, primary screen, biochemical, cell-free homogeneous, HTS; Glycogen synthase kinase-3 beta (Homo sapiens), P49841; GST-GSK3beta kinase, ADP-Glo luminescence, 60 min; hits give low values; activity score (negative = inhibition), % at 10 µM; 300,000 compounds, 0.038% hits; AID 2097, 2009;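 active = more than half of replicate wells score below -50%, meaning over 50% inhibition versus plate controls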;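 note: 0% = median DMSO wells and -100% = median GW8510 positive control wells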
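Assay system: GST-fused GSK3beta enzyme, cell-free / Medium: Tris pH 7.5 buffer with MgCl2, DTT, BSA, heparin / Also added: peptide substrate plus 25 µM ATP (final) / Compound: 10 µM single point / Timing: kinase reaction with compound 60 min at room temperature / Detection: ADP-Glo luminescence / Benchmarks: DMSO neutral wells and GW8510 at 20 µM as positive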
GSK3 alpha inh – blockers of GSK3A enzyme activity – biochemical, luminescence, cell-free homogeneous, HTS, primary screen; AID 2650, 2010; 320,000 compounds, 0.1% hits; GSK-3 alpha kinase, ADP-Glo luminescence, 60 min; inhibition, % at 10 µM;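 active = more than half of replicates show inhibition above 20%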;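 note: GST-tagged GSK-3 alpha with peptide substrate and 25 µM ATP; 0% = DMSO neutral wells and 100% = GW8510 positive control wells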
Target sequence (P49840 whole entry, looked up): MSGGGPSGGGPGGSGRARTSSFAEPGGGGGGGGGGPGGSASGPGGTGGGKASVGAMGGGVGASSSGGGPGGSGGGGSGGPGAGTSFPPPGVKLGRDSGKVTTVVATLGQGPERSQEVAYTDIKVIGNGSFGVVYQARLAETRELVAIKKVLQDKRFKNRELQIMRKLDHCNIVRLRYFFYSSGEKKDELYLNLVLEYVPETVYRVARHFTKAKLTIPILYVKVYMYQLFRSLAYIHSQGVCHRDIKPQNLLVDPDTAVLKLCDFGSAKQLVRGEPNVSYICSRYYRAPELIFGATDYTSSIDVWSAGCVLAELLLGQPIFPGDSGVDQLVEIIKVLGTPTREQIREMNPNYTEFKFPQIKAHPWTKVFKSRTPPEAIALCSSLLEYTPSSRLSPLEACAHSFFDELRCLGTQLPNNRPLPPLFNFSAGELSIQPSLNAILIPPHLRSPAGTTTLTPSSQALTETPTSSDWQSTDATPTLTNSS
ADP-Glo artifact – ADP-Glo luciferase interference without Dyrk1A, dose response, artefact control for Dyrk1A inhibitor project, biochemical, luminescence, cherry-pick, set 02; shares compounds with Dyrk1A ADPGlo; ADP-Glo luciferase artifact assay, no Dyrk1A; AC50, µM (series often up to 12 µM), for inactives: at the highest dose activity change, negative = inhibition; 1,300 tested, under 10 active;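 active = fitted half-maximal dose AC50 no more than ten times the top valid tested dose, with luminescence dropping as dose rises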
* marks the source's active call; other numbers are inactive results; / = no result shown; ! = a repeat was not active. This is one part of a sample in which hits are shown more often than they occur.

SMILES | STK33 inh | CDK5 p35 inh | Dyrk1A ADPGlo | GSK3B inh | GSK3 alpha inh | ADP-Glo artifact
CC(=O)Nc1ccc(SCc2ncc(-c3ccccc3)o2)cc1 | 22 | 3 | 64* | -1 | 3 | 6%
CCOC(=O)C1CCCCN1C(=O)CCc1nnc(-c2ccc3c(c2)OCO3)o1 (centres undefined) | 1 | 0 | -1 | -2 | 4 | /
Cn1cc(CN2CCC(n3nccc3NC(=O)C3CCCC3)CC2)cn1 | 0 | -1 | -10 | 3 | -1 | /
Oc1cccc2c(-c3nn[nH]n3)ccnc12 | -2 | -4 | 70* | / | 1 | 12%
Cn1c(=O)[nH]c2cc3ccccc3cc21 | 1 | 1 | 52* | 3 | 0 | 10%
COc1ccc(N2C(=O)C3CCCN3C2=S)cc1 (centres undefined) | -1 | 0 | 1 | -1 | 1 | /
Cc1ccc(SCC(=O)Nc2ccc(N3CCN(C)CC3)c(F)c2)c(C)c1 | 0 | 1 | -4 | 0 | -2 | /
Cc1cc(N2CCC(C)CC2)nc2cccc(O)c12 | 3 | 3 | 51* | 0 | 3 | 9%
Oc1[nH]c2ccc(Br)cc2c1N=NC(=S)Nc1ccc(F)cc1 | -1 | -1 | 8 | 3 | -1 | /
Cc1ccc(NCC2(N=Cc3ccccc3)OC(CO)C(O)C2O)cc1 (centres undefined) | / | -1 | -2 | / | / | /
O=C(Nc1nc2ccccc2s1)c1ccc(OCC2CCCO2)cc1 (centres undefined) | 0 | 1 | 57* | -2 | 0 | 9%
O=C1CC(c2ccc(O)c(O)c2)Oc2c1ccc(O)c2O (centres undefined) | 5 | 2 | 34 | / | 8 | /
O=C(O)c1cc(N=Cc2c(O)c3ccccc3oc2=O)ccc1O | 15 | 1 | 82* | -1 | -3 | 9%
CC(C)(C)OC(=O)COc1cc(F)ccc1[N+](=O)[O-] | 0 | 1 | 0 | / | -1 | /
Nc1nc(N)nc(-c2ccc(Cl)cc2)n1 | 2 | 1 | 62* | 0 | 1 | 7%
S=C(Nc1cccnc1)Nc1cccc2cnccc12 | 27* | 9 | 60* | -3 | 59* | 9%
Cc1cccc(C(=O)Nc2nnc(SCC(=O)NCc3ccco3)s2)c1 | 0 | 1 | -1 | -2 | -2 | /
COc1ccc(N(CC(=O)Nc2ccc3c(c2)OCCO3)S(=O)(=O)c2c(C)nn(C)c2C)cc1 | 1 | -1 | 56* | -1 | -5 | 11%
COc1ccc2cc(-c3cccnc3)ncc2c1 | 4 | 5 | 68* | / | 2 | 12%
CC1=C(C(=O)OCc2ccc3c(c2)OCO3)C(c2ccccc2OCc2ccccc2)NC(=O)N1 (centres undefined) | 0 | -1 | 12 | 2 | -1 | /
Nc1c(SCCC(=O)O)ccc2c1C(=O)c1ccccc1C2=O | 14 | 4 | 38 | 0 | 10 | /
Nc1ccc2nc(-c3cccnc3)[nH]c2c1 | 5 | -2 | -4 | -4 | 2 | /
CCOC(=O)C1=C(C)N(CCCC(=O)O)C(=O)NC1c1ccc(Cl)cc1 (centres undefined) | 1 | -1 | -1 | 2 | 2 | /
CCCC(=O)c1cc2c(cc1NC(=O)c1ccccc1F)OCCO2 | -1 | 1 | -4 | -1 | -3 | /
COc1ccc(-n2ccc(-c3nn(-c4cccc(C(F)(F)F)c4)ccc3=O)n2)cc1 | -1 | 0 | 51* | -5 | / | 6%
SMILES | STK33 inh | CDK5 p35 inh | Dyrk1A ADPGlo | GSK3B inh | GSK3 alpha inh | ADP-Glo artifact
COc1c(O)ccc(/C=C(\C#N)c2nc3ccccc3[nH]2)c1[N+](=O)[O-] | 12 | / | 73* | 1 | 21 | 8%
COc1cc2c(C#N)c(N3CCCC3)nc(N)c2c(N)n1 | 0 | 0 | 53*! | -6 | 5 | 12%
Cc1ccc2oc(=O)c3cnn(CC(=O)NC4CCCCC4C)c3c2c1 (centres undefined) | 0 | 1 | 61* | -4 | -1 | 8%
N#Cc1ccccc1OCC(=O)NNC(=O)CNC(=O)c1ccc(Br)o1 | -2 | -1 | / | / | -1 | /
N#C/C(=C/c1ccc(O)c([N+](=O)[O-])c1)C(=O)Nc1ccccc1 | 6 | 1 | 81* | -5 | 8 | 9%
c1ccc2c(c1)NC(c1ccncc1)n1c-2nc2ccccc21 (centres undefined) | -1 | 0 | 10 | -9 | -16 | /
Cc1cnc(NC(=O)c2ccc(OCC3CCCO3)cc2)s1 (centres undefined) | 8 | 0 | / | -1 | 0 | /
COC(=O)c1cc(C)nc2c1C(=O)C(=O)C=C2N1CCOCC1 | 1 | 5 | 61* | -2 | -6 | 8%
N#Cc1c(=O)c2nc(NCCCO)ncc2n2c(=O)c3ccccc3[nH]c12 | 8 | 2 | 56* | 4 | 1 | 9%
COc1c(Cl)ccc(Cl)c1C(=O)NC(=S)N1CCOCC1 | / | -2 | 0 | 2 | -2 | /
Cc1ccccc1NC(=O)CSc1nnc2ccc(-c3cccnc3)nn12 | / | 0 | 9 | 5 | / | /
Cc1ccc2nc(/C(C#N)=C\c3cc(O)ccc3[N+](=O)[O-])[nH]c2c1 | 4 | 0 | 77* | -1 | 4 | 6%
Cc1ccc(NC(=O)COC(=O)c2ccc(F)cc2Cl)c(Br)c1 | -1 | 0 | / | 1 | -2 | /
O=c1c(OC2OC(CO)C(O)C(O)C2O)c(-c2ccc(O)c(O)c2)oc2cc(O)cc(O)c12 (centres undefined) | 4 | -4 | 75* | -1 | 6 | 9%
Cn1nnnc1Sc1ncnc2scc(-c3ccc[nH]3)c12 | -2 | -1 | 52* | / | 4 | 8%
O=C1SC(c2ccccc2)=C/C1=C\N1CCCCC1 | 2 | -1 | 68* | 2 | 6 | 8%
O=C(O)c1[nH]c2ccc([N+](=O)[O-])cc2c1-c1ccccc1 | 3 | 1 | 53* | 3 | 37 | 9%
COc1cccc(Nc2ncnc3sccc23)c1 | 7 | -7 | 8 | 0 | 8 | /
